One series relates to HT-29. The series is described as follows: Antiproliferative activity against human HT29 cells assessed as cell growth inhibition measured after 48 hrs by MTT assay. The note with it: HT-29, 48 h. It is filed as functional, cell-based.
Series [1] deals with HeLa. The series is described as follows: Induction of cell cycle arrest in human HeLa cells assessed as accumulation at G0/G1 phase at 10 uM measured after 24 hrs by flow cytometry analysis (reference value: 54.16%). The format is functional. In general terms: A flow cytometer gives signals particle by particle.
The nature of series [2]: Absolute bioavailability in Sprague-Dawley rat at 25 mg/kg, IG. It is filed as ADME, organism-based. The conditions noted are these: in vivo, po. Summed up:
(§1)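 Rats, n = 3 per group, received a single dose either intragastrically (25 mg/kg) or intravenously (5 mg/kg). Plasma concentration–time curves were used to derive t1/2α, t1/2β, Vd/F, CL/F, AUC0–∞, Tmax and Cmax. Absolute oral bioavailability was calculated from the ig and iv data.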

For series [3], the target named is Signal transducer and activator of transcription 3 (Homo sapiens) (UniProt P40763). Nature of the series: Inhibition of STAT3 in human HeLa cells assessed as decrease in phosphorylation of STAT3 at Tyr705 measured after 24 hrs by Western blot analysis. It is filed as cell-based. The note with it: dose microM <=80, time […]. Summed up:
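HeLa cells exposed 24 h to a range of compound doses. Total cell lysates immunoblotted with specific antibodies for p-STAT3 (Tyr705), p-STAT3 (Ser727) and total STAT3.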
On the technique in general: A western blot detects proteins with antibodies after separation by electrophoresis.

The nature of series [4]: Selectivity index, ratio of inhibition of IL-6 induced STAT3 transcriptional activity to inhibition against HEK-Blue IL-6 cells assessed as reduction in cell viability at 10 uM.
For series [5], the system named is HeLa. Nature of the series: Induction of apoptosis in human HeLa cells assessed as necrotic cells at 20 uM incubated for 24 hrs by Annexin V-FITC/PI staining based flow cytometry (reference value: 0.02%). The format is functional.
In a further series the test system is Caco-2. Nature of the series: Antiproliferative activity against human Caco-2 cells assessed as cell growth inhibition measured after 48 hrs by MTT assay. It is filed as functional, cell-based. The note with it: Caco-2, 48 h. Background: Tetrazolium dyes change colour on reduction, which living cells bring about.
The target of series [6] is T1, Signal transducer and activator of transcription 5A (Homo sapiens) (UniProt P42229).
T1 sequence (whole entry): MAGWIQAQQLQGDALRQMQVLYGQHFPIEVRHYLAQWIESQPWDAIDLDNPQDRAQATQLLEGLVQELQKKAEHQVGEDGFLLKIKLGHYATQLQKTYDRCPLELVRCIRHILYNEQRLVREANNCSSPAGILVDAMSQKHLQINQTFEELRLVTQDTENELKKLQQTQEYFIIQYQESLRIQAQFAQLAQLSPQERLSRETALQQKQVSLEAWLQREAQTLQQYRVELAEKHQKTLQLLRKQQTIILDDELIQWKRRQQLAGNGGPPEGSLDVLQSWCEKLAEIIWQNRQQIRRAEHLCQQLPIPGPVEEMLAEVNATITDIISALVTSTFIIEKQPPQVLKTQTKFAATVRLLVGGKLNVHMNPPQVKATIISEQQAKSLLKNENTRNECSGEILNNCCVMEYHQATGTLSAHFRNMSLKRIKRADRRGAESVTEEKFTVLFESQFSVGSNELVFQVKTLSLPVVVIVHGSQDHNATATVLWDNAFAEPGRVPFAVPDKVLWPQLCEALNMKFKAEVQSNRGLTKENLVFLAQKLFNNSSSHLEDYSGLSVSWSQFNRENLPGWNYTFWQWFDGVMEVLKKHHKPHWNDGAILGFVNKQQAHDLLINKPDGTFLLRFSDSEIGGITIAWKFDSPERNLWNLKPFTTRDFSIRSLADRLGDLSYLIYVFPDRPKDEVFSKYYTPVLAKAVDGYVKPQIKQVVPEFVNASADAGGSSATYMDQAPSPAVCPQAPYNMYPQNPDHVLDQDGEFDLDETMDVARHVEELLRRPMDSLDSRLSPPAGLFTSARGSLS
Nature of the series: Inhibition of STAT5 (unknown origin).

The target of series [7] is Signal transducer and activator of transcription 3 (Homo sapiens) (UniProt P40763). The series is described as follows: Inhibition of IL-6 induced STAT3 transcriptional activity in human HEK-Blue IL-6 cells assessed as secreted embryonic alkaline phosphatase reporter gene expression at 10 uM by microplate reader. It is filed as cell-based. Summed up:
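Single-concentration screen in HEK-Blue IL-6 cells: % inhibition of the SEAP reporter read-out of STAT3 pathway activity, with viability checked by MTT in parallel. Values are averages of three independent experiments.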

Series [8] concerns HeLa. The series is described as follows: Effect on Jak2 level in human Hela cells upto 80 uM after 24 hrs by Western blot analysis. It is filed as functional, cell-based. The conditions noted are these: dose microM <=80, time […].
Series [9] is described as follows: Antiproliferative activity against human U87MG cells assessed as cell growth inhibition measured after 48 hrs by MTT assay. It is filed as functional, cell-based.
In series [10] the target is Signal transducer and activator of transcription 3 (Homo sapiens) (UniProt P40763). The series is described as follows: Inhibition of STAT3 in human HeLa cells assessed as decrease in phosphorylation of STAT3 at Tyr705 cells pretreated with Na3VO4 phosphatase inhibitor measured at 80 uM incubated for 1 hr by Western blot analysis. The format is cell-based. Put shortly:
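HeLa cells pretreated 15 min with 25 μM Na3VO4 (phosphatase inhibitor) before compound exposure. p-STAT3 (Tyr705) assessed by Western blot of total cell lysates with specific antibodies and compared with cells not given Na3VO4.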

Series [11] in a line: Cytotoxicity against human HeLa cells assessed as inhibition of cell viability at 10 uM measured after 48 hrs by MTT assay. The format is cell-based. The conditions noted are these: read-out: INH.
Series [12] addresses Signal transducer and activator of transcription 3 (Homo sapiens) (UniProt P40763). The series is described as follows: Inhibition of STAT3 in human HeLa cells assessed as decrease in phosphorylation of STAT3 at Tyr705 upto 80 uM measured after 6 hrs by Western blot analysis. It is filed as cell-based. The note with it: dose microM <=80, time 6.0 hrs. Put shortly: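 Time course in HeLa cells given 80 μM compound, sampled from 15 min onward through multiple hours; parallel runs at 20 and 40 μM. Total cell lysates Western blotted for p-STAT3 (Tyr705), p-STAT3 (Ser727) and total STAT3.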

For series [13], the system named is HeLa. Nature of the series: Cytotoxicity against human HeLa cells assessed as inhibition of cell viability measured after 48 hrs by MTT assay. It is filed as functional, cell-based. Summed up:
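Growth was read by MTT assay and IC50 taken from dose–response curves. Values are averages of three independent experiments.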

Series [14] concerns HeLa. Nature of the series: Induction of apoptosis in human HeLa cells assessed as necrotic cells at 40 uM incubated for 24 hrs by Annexin V-FITC/PI staining based flow cytometry (reference value: 0.02%). The format is functional.
Series [15] concerns HeLa. The series is described as follows: Induction of apoptosis in human HeLa cells assessed as necrotic cells at 10 uM incubated for 24 hrs by Annexin V-FITC/PI staining based flow cytometry (reference value: 0.02%). The format is functional.
Series [16] in a line: Cytotoxicity against human HEK-Blue IL-6 cells assessed as cell death at 80 uM. The format is cell-based. The note with it: hek-blue il-6, 80 µM.
In series [17] the test system is HeLa. The series is described as follows: Induction of cell cycle arrest in human HeLa cells assessed as accumulation at S phase at 10 uM measured after 24 hrs by flow cytometry analysis (reference value: 34.04%). The format is functional.
Series [18] is described as follows: Antiproliferative activity against human A375 cells assessed as cell growth inhibition measured after 48 hrs by MTT assay. The format is functional, cell-based. The conditions noted are these: A-375, 48 h.
A short description of series [19]: Cmax in Sprague-Dawley rat at 5 mg/kg, iv. It is filed as ADME, organism-based. Details: route intravenous, dose 5 mg/kg. The conditions noted are these: in vivo. Put shortly: as §1
Series [20] has as its system HeLa. Nature of the series: Induction of cell cycle arrest in human HeLa cells assessed as accumulation at G2/M phase at 40 uM measured after 24 hrs by flow cytometry analysis (reference value: 11.81%). It is filed as functional.
A short description of series [21]: Apparent volume of distribution in Sprague-Dawley rat at 5 mg/kg, iv. It is filed as ADME, organism-based. The conditions noted are these: in vivo. Summed up: as §1

Activity calls are given as the source filed them. The rule behind the calls is not given here.

Chain of Signal transducer and activator of transcription 3 (Homo sapiens) (P40763 whole entry): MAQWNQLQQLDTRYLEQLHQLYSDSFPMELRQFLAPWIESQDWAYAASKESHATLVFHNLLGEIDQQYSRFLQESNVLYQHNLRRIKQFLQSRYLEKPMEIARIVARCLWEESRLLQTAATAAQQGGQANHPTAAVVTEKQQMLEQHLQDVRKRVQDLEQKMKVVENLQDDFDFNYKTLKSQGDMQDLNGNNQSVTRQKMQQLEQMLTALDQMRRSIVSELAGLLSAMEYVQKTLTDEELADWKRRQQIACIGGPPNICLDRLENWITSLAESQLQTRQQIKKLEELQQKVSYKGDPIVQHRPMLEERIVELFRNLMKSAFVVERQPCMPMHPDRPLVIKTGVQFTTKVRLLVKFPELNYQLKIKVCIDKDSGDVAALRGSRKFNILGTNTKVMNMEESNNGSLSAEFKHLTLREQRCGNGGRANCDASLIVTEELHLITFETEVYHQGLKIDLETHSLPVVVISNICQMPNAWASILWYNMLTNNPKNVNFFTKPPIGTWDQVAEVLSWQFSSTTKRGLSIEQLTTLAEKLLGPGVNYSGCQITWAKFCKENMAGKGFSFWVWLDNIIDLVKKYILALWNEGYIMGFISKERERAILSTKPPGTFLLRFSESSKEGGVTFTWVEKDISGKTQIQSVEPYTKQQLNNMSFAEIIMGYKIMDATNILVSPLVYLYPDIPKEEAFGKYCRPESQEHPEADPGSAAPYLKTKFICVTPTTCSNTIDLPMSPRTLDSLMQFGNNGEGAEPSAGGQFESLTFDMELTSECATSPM

The IC50 is the point on the concentration scale where inhibition reaches its midpoint. The bioavailability is dose-corrected exposure relative to a reference, in per cent. One may read the inhibition as how much of the control response was suppressed. Broadly, the Cmax is the peak of the concentration-time curve. A word on the Vd/F: it is the apparent distribution volume after extravascular dosing. Consider `CC(=O)Oc1ccccc1C(=O)Nc1ncc([N+](=O)[O-])s1` [NITAZOXANIDE], for which the half-maximal inhibitory concentration (IC50) in the series with HT-29 is greater than 50 µM; in the series on Caco-2, 26.8 µM; in series [9] it was 30 µM; in the series with HeLa [13], 35 µM; in series [18] it was 31.8 µM. The Activity with HeLa [1] is listed as 61.96%; in the series on HeLa [5], 0.04%; in the series on HeLa [14], 0.06%; in the series with HeLa [15], 0.02%; in series [16] it was “Non-Toxic”; in the series with HeLa [17], 28.45%. Further, in the series with HeLa [20], the Activity was 6.6%. This compound showed a bioavailability in series [2] of 5.7%. In addition, the figures for the inhibition result in series [3] and in [7] were “Dose-dependent effect” and 54.6%, respectively. In series [4], the “Selectivity Index” value is 2.8. Also, the inhibition result in series [6] and in [12] was “inactive” each time. Moreover, the result with HeLa [8] was inactive. For the same compound, in series [10], the inhibition entry is “Active”. In addition, the cytotoxicity at 48 h, 10 µM in series [11] is 19.4%. In [19], this compound showed a Cmax of 2800 ng/mL. Also, in series [21], the Vd/F stood at 0.08 L/kg.

The record behind these values is ChEMBL document CHEMBL4706740, “Structure-Activity Study of Nitazoxanide Derivatives as Novel STAT3 Pathway Inhibitors” (ACS Med Chem Lett, 2021).
